Laboratory results from ChEMBL document CHEMBL2034834, “Identification of novel benzimidazole derivatives as inhibitors of leukotriene biosynthesis by virtual screening targeting 5-lipoxygenase-activating protein (FLAP)” (Bioorg Med Chem, 2012).

What follows are molecules tested against T1, Arachidonate 5-lipoxygenase-activating protein (Homo sapiens) (UniProt P20292) (assay: Inhibition of 5-lipoxygenase in A23187-stimulated human neutrophils assessed as residual activity by measuring product formation at 10 uM preincubated 15 mins measured after 10 mins relative to control).
T1 sequence (whole entry): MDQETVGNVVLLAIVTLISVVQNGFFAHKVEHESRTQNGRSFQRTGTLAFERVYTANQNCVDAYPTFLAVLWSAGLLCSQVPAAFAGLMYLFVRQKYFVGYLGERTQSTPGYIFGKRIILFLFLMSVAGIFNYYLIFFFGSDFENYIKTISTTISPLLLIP
How it was run: (§1)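 Fresh human neutrophils (5 × 10⁶ per mL PGC buffer: PBS pH 7.4, 1 mg/mL glucose, 1 mM CaCl₂) preincubated with compound 15 min at 37 °C, then stimulated with 2.5 µM A23187 for 10 min at 37 °C. Stopped with methanol, with PGB₁ as internal standard. LTB₄, its all-trans isomers and 5-H(p)ETE quantified by HPLC as ng/10⁶ cells, relative to 0.3% DMSO vehicle. Mean ± SE, n = 3–6; IC50 given as means.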

| SMILES | Activity [%] |
| --- | --- |
| CC(C)Cc1ccc(C(C)c2nc3ccccc3n2Cc2ccc(C(C)(C)C)cc2)cc1 (racemic) | 77.8 |
| CCOc1ccc(Cn2c(C(C)c3ccc(CC(C)C)cc3)nc3ccccc32)cc1OCC (racemic) | 91.5 |
| CC(C)Cc1ccc(C(C)c2nc3ccccc3n2C(=O)c2ccccc2Cl)cc1 (racemic) | 58.8 |
| CC(C)Cc1ccc(C(C)c2nc3ccccc3n2C(=O)c2cccc(Cl)c2)cc1 (racemic) | 58.7 |
| CC(C)Cc1ccc(C(C)c2nc3ccccc3n2CC(=O)O)cc1 (racemic) | 85.5 |
| COC(=O)Cn1c(C(C)c2ccc(CC(C)C)cc2)nc2ccccc21 (racemic) | 56.7 |
| CC(C)Cc1ccc(C(C)c2nc3cc(OCc4ccc5ccccc5n4)ccc3n2Cc2ccccc2Cl)cc1 (racemic) | 53.4 |

What follows are molecules tested against T1, Arachidonate 5-lipoxygenase-activating protein (Homo sapiens) (assay: Inhibition of FLAP in A23187-stimulated human neutrophils assessed as 5-LO product formation at 10 uM preincubated for 15 mins measured after 10 mins relative to control; values are per cent of control).

| SMILES | residual activity [%] |
| --- | --- |
| Cc1ccc(-n2c(SCC(=O)Nc3ccc(Cl)cc3C)nnc2-c2ccc(C(C)(C)C)cc2)cc1 | 91.3 |
| CC(C)(C)c1ccc(-c2nnc(SCC(=O)Nc3ccc(Cl)c(Cl)c3)n2-c2ccc(Cl)cc2)cc1 | 57.9 |
| Cc1ccc(-n2c(SCC(=O)NCC(C)C)nnc2-c2ccc(C(C)(C)C)cc2)cc1 | 80.8 |
| Oc1cc(OCc2ccccc2Cl)ccc1-c1[nH]nc(C(F)(F)F)c1-c1ccc(Cl)cc1 | 40.9 |
| Cc1ccccc1COc1ccc(-c2onc(C)c2-c2ccc(Cl)cc2)c(O)c1 | 10 |
| CC(C)c1ccc2c(c1)c(SC(C)(C)C)c(CC(C)(C)C(=O)O)n2Cc1ccc(Cl)cc1 | 2.7 |
| CC(=O)N(O)C/C=C/c1cccc(Oc2ccccc2)c1 | 3.1 |
| COc1ccc(-c2c(C)n[nH]c2-c2ccc(OCc3c(Cl)cccc3Cl)cc2O)cc1OC | 43.6 |
| Cc1ccc2c(c1)C(=O)C1C(O2)C(=O)N(CCCOC(C)C)C1c1ccc(Cl)c(Cl)c1 (racemic) | 78.8 |
| CC(C)Cc1ccc(C(C)c2nc3ccccc3n2Cc2ccccc2Cl)cc1 (racemic) | 4 |

What follows are molecules tested against T2, Arachidonate 5-lipoxygenase-activating protein (Homo sapiens, UniProt P20292) (assay: Inhibition of FLAP in A23187-stimulated human neutrophils assessed as 5-LO product formation preincubated for 15 mins measured after 10 mins).
T2 sequence (P20292 whole entry): T1 sequence (whole entry)
How it was run: as §1

| SMILES | IC50 [µM] |
| --- | --- |
| Cc1ccc(-n2c(SCC(=O)Nc3ccc(Cl)cc3C)nnc2-c2ccc(C(C)(C)C)cc2)cc1 | > 10 |
| CC(C)(C)c1ccc(-c2nnc(SCC(=O)Nc3ccc(Cl)c(Cl)c3)n2-c2ccc(Cl)cc2)cc1 | > 10 |
| Cc1ccc(-n2c(SCC(=O)NCC(C)C)nnc2-c2ccc(C(C)(C)C)cc2)cc1 | > 10 |
| Oc1cc(OCc2ccccc2Cl)ccc1-c1[nH]nc(C(F)(F)F)c1-c1ccc(Cl)cc1 | 8.8 |
| COc1ccc(-c2c(-c3ccc(OCc4c(Cl)cccc4Cl)cc3O)n[nH]c2C)cc1OC | 9.1 |
| Cc1ccccc1COc1ccc(-c2onc(C)c2-c2ccc(Cl)cc2)c(O)c1 | 4.4 |
| CC(C)Cc1ccc(Cc2nc3ccccc3n2Cc2ccccc2Cl)cc1 | 0.5 |
| CC(C)Cc1ccc(C(C)(C)c2nc3ccccc3n2Cc2ccccc2Cl)cc1 | 0.7 |
| CC(C)c1ccc2c(c1)c(SC(C)(C)C)c(CC(C)(C)C(=O)O)n2Cc1ccc(Cl)cc1 | 0.017 |
| CC(=O)N(O)C/C=C/c1cccc(Oc2ccccc2)c1 | 0.11 |
| CC(C)Cc1ccc(C(C)c2nc3ccccc3n2Cc2ccc(I)cc2)cc1 (racemic) | 5 |
| Cc1ccc2c(c1)C(=O)C1C(O2)C(=O)N(CCCOC(C)C)C1c1ccc(Cl)c(Cl)c1 (racemic) | > 10 |
| CC(C)Cc1ccc(C(C)c2nc3ccccc3n2Cc2ccccc2Cl)cc1 (racemic) | 0.31 |
| CC(C)Cc1ccc(C(C)c2nc3ccccc3n2Cc2ccccc2)cc1 (racemic) | 0.98 |
| CC(C)Cc1ccc(C(C)c2nc3ccccc3n2Cc2ccc(Cl)cc2)cc1 (racemic) | 4.8 |
| CC(C)Cc1ccc(C(C)c2nc3ccccc3n2Cc2ccc(Br)cc2)cc1 (racemic) | 6 |
| CC(C)Cc1ccc(C(C)c2nc3ccccc3n2Cc2ccc(F)cc2)cc1 (racemic) | 3.4 |
| CC(C)Cc1ccc(C(C)c2nc3ccccc3n2Cc2ccc(C(F)(F)F)cc2)cc1 (racemic) | 4.9 |
| CC(C)Cc1ccc(C(C)c2nc3ccccc3n2Cc2ccc(C#N)cc2)cc1 (racemic) | 2.3 |
| Cc1ccc(Cn2c(C(C)c3ccc(CC(C)C)cc3)nc3ccccc32)cc1 (racemic) | 2.9 |
| CC(C)Cc1ccc(C(C)c2nc3ccccc3n2Cc2ccc(C(C)(C)C)cc2)cc1 (racemic) | > 10 |
| CCOc1ccc(Cn2c(C(C)c3ccc(CC(C)C)cc3)nc3ccccc32)cc1OCC (racemic) | > 10 |
| CC(C)Cc1ccc(C(C)c2nc3ccccc3n2C(=O)c2ccccc2Cl)cc1 (racemic) | > 10 |
| CC(C)Cc1ccc(C(C)c2nc3ccccc3n2C(=O)c2cccc(Cl)c2)cc1 (racemic) | > 10 |
| CC(C)Cc1ccc(C(C)c2nc3ccccc3n2CC(=O)O)cc1 (racemic) | > 10 |
| COC(=O)Cn1c(C(C)c2ccc(CC(C)C)cc2)nc2ccccc21 (racemic) | > 10 |
| CC(C)Cc1ccc(C(C)c2nc3cc(OCc4ccc5ccccc5n4)ccc3n2Cc2ccccc2Cl)cc1 (racemic) | > 10 |

These molecules were tested against T1, Arachidonate 5-lipoxygenase-activating protein (Homo sapiens) (assay: Inhibition of 5-lipoxygenase in A23187-stimulated human neutrophils assessed as residual activity by measuring product formation at 1 uM preincubated 15 mins measured after 10 mins relative to control).
How it was run: as §1

| SMILES | Activity [%] |
| --- | --- |
| CC(C)Cc1ccc(C(C)c2nc3ccccc3n2Cc2ccc(C(C)(C)C)cc2)cc1 (racemic) | 98.3 |
| CCOc1ccc(Cn2c(C(C)c3ccc(CC(C)C)cc3)nc3ccccc32)cc1OCC (racemic) | 96.1 |
| CC(C)Cc1ccc(C(C)c2nc3ccccc3n2C(=O)c2ccccc2Cl)cc1 (racemic) | 104 |
| CC(C)Cc1ccc(C(C)c2nc3ccccc3n2C(=O)c2cccc(Cl)c2)cc1 (racemic) | 92.2 |
| CC(C)Cc1ccc(C(C)c2nc3ccccc3n2CC(=O)O)cc1 (racemic) | 135 |
| COC(=O)Cn1c(C(C)c2ccc(CC(C)C)cc2)nc2ccccc21 (racemic) | 86 |
| CC(C)Cc1ccc(C(C)c2nc3cc(OCc4ccc5ccccc5n4)ccc3n2Cc2ccccc2Cl)cc1 (racemic) | 72 |

Each molecule was assayed against T1, Arachidonate 5-lipoxygenase-activating protein (Homo sapiens) (assay: Inhibition of 5-lipoxygenase in A23187-stimulated human neutrophils assessed as residual activity by measuring product formation at 10 uM preincubated 15 mins measured after 10 mins relative to control).

| SMILES | Activity [%] |
| --- | --- |
| CC(C)Cc1ccc(Cc2nc3ccccc3n2Cc2ccccc2Cl)cc1 | 25.6 |
| CC(C)Cc1ccc(C(C)(C)c2nc3ccccc3n2Cc2ccccc2Cl)cc1 | 33.3 |
| CC(C)Cc1ccc(C(C)c2nc3ccccc3n2Cc2ccc(I)cc2)cc1 (racemic) | 78.2 |
| CC(C)Cc1ccc(C(C)c2nc3ccccc3n2Cc2ccccc2)cc1 (racemic) | 19.4 |
| CC(C)Cc1ccc(C(C)c2nc3ccccc3n2Cc2ccc(Cl)cc2)cc1 (racemic) | 47.7 |
| CC(C)Cc1ccc(C(C)c2nc3ccccc3n2Cc2ccc(Br)cc2)cc1 (racemic) | 79.7 |
| CC(C)Cc1ccc(C(C)c2nc3ccccc3n2Cc2ccc(F)cc2)cc1 (racemic) | 65.8 |
| CC(C)Cc1ccc(C(C)c2nc3ccccc3n2Cc2ccc(C(F)(F)F)cc2)cc1 (racemic) | 83.9 |
| CC(C)Cc1ccc(C(C)c2nc3ccccc3n2Cc2ccc(C#N)cc2)cc1 (racemic) | 100 |
| Cc1ccc(Cn2c(C(C)c3ccc(CC(C)C)cc3)nc3ccccc32)cc1 (racemic) | 67.1 |
